# Rows were chosen to be rich in hits. Some 1.8% of all compounds tested hit in one or more screens of this group.
# MLLE-PAM2 inh – blocks PAM2 peptide binding to the PABP1 MLLE domain; AID 588489; GST-MLLE / FITC-PAM2 fluorescence polarization; actives 0.36% (n = 360,000); inhibition, % at 20 µM; in the data active = inhibition above about 35%, passing the limit was not always enough;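 note: plate controls were DMSO wells with GST-MLLE for no effect and wells lacking GST-MLLE protein for full effect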
# eIF4H inh – inhibitors of RNA binding by human eIF4H; Q15056; eIF4H fluorescence polarization binding assay; inhibition, % at 35 µM; actives 0.94% (n = 290,000); AID 2012;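 note: calls also rest on retests at 20 µM and on dose response follow-up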
# PABP polyA inh – PABP-poly(A) binding inhibition; actives 1% (n = 290,000); calls only at 35 µM; PABP-poly(A) RNA binding, fluorescence polarization; AID 2014; P11940;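 note: calls also rest on retests at 20 µM and on dose response follow-up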
# HCV core dimer – blocks dimerization of HCV core protein. TR-FRET GST/Flag-core106 dimerization, 1536-well. inhibition, % at 5 µM. actives 0.33% (n = 300,000);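 active = inhibition above the mean of all tested compounds plus 3 SD, set per screening campaign, cut at about 45% in these data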
#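 Material: GST/Flag-tagged HCV core106 proteins. Incubation: 4 h, 22.5 °C incubation. Read-out basis: inhibition (%) from 671 over 617 nm ratio. Measured by: TR-FRET, excitation 340 nm, emission 617 and 671 nm.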
# SUMO HTRF inh – SUMOylation inhibition | P63279 | HTRF SUMOylation assay, SAE1/SAE2 + UBC9, in vitro | inhibition, % at 35 µM | actives 0.36% (n = 290,000); in the data active = inhibition above about 50%, passing the limit was not always enough; inconclusive = no clear call, values can overlap the other calls
# Target sequence (P63279 whole entry, looked up): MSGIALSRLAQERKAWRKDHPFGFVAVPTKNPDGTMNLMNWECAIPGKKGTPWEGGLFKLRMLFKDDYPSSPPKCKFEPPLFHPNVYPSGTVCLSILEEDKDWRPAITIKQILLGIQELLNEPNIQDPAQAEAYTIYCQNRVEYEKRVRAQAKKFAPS
# eIF4E-4G inh – inhibitors of eIF4E and eIF4G interaction in translation initiation; TR-FRET eIF4E-eIF4GI(517-606) binding, 2 h; inhibition, % at 21.7 µM; actives 0.37% (n = 220,000);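 active = inhibition above about 30%, limit read from the data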;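 note: 0% = full FRET control wells and 100% = background wells lacking eIF4GI fragment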
# * marks the source's active call; other numbers are inactive results; i = inactive; u = inconclusive; x = no result shown; + = active, no number. Unless noted, the rule behind the calls is not given here.
SMILES,MLLE-PAM2 inh,eIF4H inh,PABP polyA inh,HCV core dimer,SUMO HTRF inh,eIF4E-4G inh
O=C(Nc1nc(-c2ccccc2)cs1)C1CCCN(S(=O)(=O)c2ccccc2)C1 (stereo not drawn),-10,-8,i,15,-37,-5
COc1ccc(N2CCN(C(=O)CCNC(=O)Cn3ccc4ccccc4c3=O)CC2)cc1,2,-1,i,-4,-4,78*
CCCCCCn1c(CN2CCC(C)CC2)nc2c1c(=O)n(C)c(=O)n2C,21,2,i,-1,-8,-1
COc1ccccc1N1CCN(S(=O)(=O)c2ccc(-n3cnnn3)cc2)CC1,10,71*,i,7,16,x
COc1ccc(/C(C)=N/N=C(\C)c2ccc(OC)cc2OC)c(OC)c1,2,-5,i,5,2,3
O=C(Nc1nc(-c2ccco2)c(-c2ccco2)s1)c1c(F)cccc1Cl,-53,x,x,x,x,x
Nc1cccc2nsnc12,1,9,i,1,88*,1
CCCCn1c(=O)[nH]c(=O)c2c1nc(-c1ccc(C#N)cc1)n2C1CCCC1,-15,-1,i,58*,38,-33
N#C/C(=C\c1cn(Cc2ccc(F)cc2)c2ccccc12)C(=O)NCc1ccco1,-11,26,i,14,51*,0
CCN(CC)CCCN1C(=O)CSC1c1ccc2c(c1)OCO2 (stereo not drawn),10,-2,i,-5,-2,10
O=S(=O)(NC(=S)NC1CCCCC1)c1ccccc1,37*,-1,i,-4,-3,-3
O=c1oc2ccccc2c(Nc2cccc(O)c2)c1[N+](=O)[O-],0,84*,+,18,19,0
O=C(Cc1cccs1)Nc1ccc(S(=O)(=O)N2CCCCC2)cc1,-9,19,i,72*,12,-1
O=C(NC(=S)Nc1ccc(NC(=O)c2cccs2)cc1)c1cc2ccccc2o1,18,96*,+,23,11,-6
COc1ccc(C(N)=S)cc1,34,-3,i,-3,14,-2
Cc1c(O)c2ccccc2n(-c2ccccc2)c1=O,8,x,x,5,x,x
CCCCNC1=CC(=O)C(=O)c2ccccc21,5,5,i,-7,91*,-2
O=C(Nc1cc([N+](=O)[O-])ccc1N1CCCC1)c1cccs1,-21,-3,i,0,-10,x
Cc1ccc(OCC(=O)N2CCc3ccccc3C2)c([N+](=O)[O-])n1,-3,-7,i,-4,22,0
N#CC1=C(N)n2c(s/c(=C\c3ccco3)c2=O)=C(C#N)C1c1ccco1 (stereo not drawn),-46,99*,+,23,40,-5
CN(C)C(CNS(=O)(=O)c1ccc(Cl)cc1F)c1ccco1 (stereo not drawn),4,x,x,x,x,x
COC(=O)c1c(C)[nH]c(O)c1C=Nc1ccc(Oc2ccccc2)cc1,-84,u,i,-11,11,-1
CC1(C(=O)NCc2cccs2)CCN1C(=O)Cc1ccc(Cl)cc1Cl (stereo not drawn),4,x,x,x,x,x
Cc1cc(C)cc(N(CC(=O)N2CCCCCC2)S(C)(=O)=O)c1,-4,-6,i,1,6,x
c1ccc(COC2CCCN(Cc3nc(-c4cccs4)no3)C2)nc1 (stereo not drawn),40*,-1,i,-1,16,1
SMILES,MLLE-PAM2 inh,eIF4H inh,PABP polyA inh,HCV core dimer,SUMO HTRF inh,eIF4E-4G inh
CCOc1ccc(CCNC(=O)Cn2ccc3ccccc3c2=O)cc1OCC,-4,-8,i,-4,5,0
COc1ccc([N+](=O)[O-])cc1N(CC(O)CN1CCOCC1)S(=O)(=O)c1ccccc1 (stereo not drawn),-2,-7,i,-5,7,x
CCCCCC(=O)Nc1ccc2oc(-c3cncc(Br)c3)nc2c1,1,-5,i,-5,20,-20
Oc1ccccc1N=Cc1ccc[nH]1,17,49*,+,-4,18,-8
CC(=Nc1ccc(O)cc1)c1sc2ccccc2c1O,-32,u,i,-12,11,9
CCN(CC)c1ccc(NC(=O)CCS(=O)(=O)c2ccc(Br)cc2)c(C)c1,-10,93*,+,-13,14,x
CC1CCCCN1c1nnc(NC(=O)c2cc(-c3ccc(Br)cc3)on2)s1 (stereo not drawn),-7,87*,+,7,4,1
